{
  "source": "ChEMBL document CHEMBL5724801",
  "about": "“EUbOPEN Chemogenomics Library - Multiplex” (2024)",
  "key": {"Fibroblast": {"test_system": "Fibroblast", "experiment": "Multiplex assay against human fibroblast", "type": "toxicity, cell-based", "method_in_brief": "(§1)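 Live cells were stained at seeding with Hoechst33342, BioTracker Green Microtubule Cytoskeleton Dye, MitoTracker Red and Annexin V Alexa Fluor 680, then imaged on a CQ1 microscope at 37°C and 5% CO2 after compound addition. CellPathfinder machine-learning gating split cells into Hoechst high-intensity objects or normal cells. Normal cells were split into healthy, pyknosed or fragmented nuclei, and pyknosed cells into mitotic or apoptotic. Tubulin, mitochondrial-mass and membrane-permeability phenotypes are per cents of healthy-nucleus cells.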"}, "U2OS": {"test_system": "U2OS", "experiment": "Multiplex assay against U2OS", "type": "toxicity, cell-based", "conditions": "human", "method_in_brief": "as §1"}, "[1]": {"conditions": "12 h, 1 µM, compound concentration 1 uM"}, "[2]": {"conditions": "12 h, 10 µM, compound concentration 10 uM"}, "[3]": {"conditions": "24 h, 1 µM, compound concentration 1 uM"}, "[4]": {"conditions": "24 h, 10 µM, compound concentration 10 uM"}, "[5]": {"conditions": "48 h, 1 µM, compound concentration 1 uM"}, "[6]": {"conditions": "48 h, 10 µM, compound concentration 10 uM"}},
  "note": "Several values for one entry are separate records, joined by “and”; a condition that tells them apart may be missing. Equal values may be shown once.",
  "data": [
    {"smiles": "O=C1CSC(=O)N1C(CCc1ccncc1)COc1ccc(-c2cccc([N+](=O)[O-])c2)cc1", "note": "(configuration not stated)", "values": [
      {"measurement": "Population Apoptotic (%)", "setting": "Fibroblast; [1]", "value": "15.94% and 18.18%"},
      {"measurement": "Population Fragmented Nuclei (%)", "setting": "Fibroblast; [1]", "value": "10.47% and 7.01%"},
      {"measurement": "Population Healthy Nuclei (%)", "setting": "Fibroblast; [1]", "value": "49.42% and 67.29%"},
      {"measurement": "Population Hoechst High Intensity Objects (%)", "setting": "Fibroblast; [1]", "value": 0, "unit": "%"},
      {"measurement": "Population Membrane Permeable-Phenotype (%)", "setting": "Fibroblast; [1]", "value": "7.06% and 9.03%"},
      {"measurement": "Population Mitochondria Different-Phenotype (%)", "setting": "Fibroblast; [1]", "value": "17.65% and 14.58%"},
      {"measurement": "Population Mitotic Cells (%)", "setting": "Fibroblast; [1]", "value": "84.06% and 81.82%"},
      {"measurement": "Population Normal (%)", "setting": "Fibroblast; [1]", "value": 100, "unit": "%"},
      {"measurement": "Population Pyknosed Nuclei (%)", "setting": "Fibroblast; [1]", "value": "40.12% and 25.7%"},
      {"measurement": "Population Tubulin-Different-Phenotype (%)", "setting": "Fibroblast; [1]", "value": "45.88% and 47.22%"},
      {"measurement": "Total Cell Count", "setting": "Fibroblast; [1]", "value": "172 and 214"},
      {"measurement": "Population Apoptotic (%)", "setting": "Fibroblast; [2]", "value": "20.34% and 45%"},
      {"measurement": "Population Fragmented Nuclei (%)", "setting": "Fibroblast; [2]", "value": "16.2% and 9.55%"},
      {"measurement": "Population Healthy Nuclei (%)", "setting": "Fibroblast; [2]", "value": "42.25% and 60.3%"},
      {"measurement": "Population Hoechst High Intensity Objects (%)", "setting": "Fibroblast; [2]", "value": 0, "unit": "%"},
      {"measurement": "Population Membrane Permeable-Phenotype (%)", "setting": "Fibroblast; [2]", "value": "16.67% and 33.33%"},
      {"measurement": "Population Mitochondria Different-Phenotype (%)", "setting": "Fibroblast; [2]", "value": "43.33% and 52.5%"},
      {"measurement": "Population Mitotic Cells (%)", "setting": "Fibroblast; [2]", "value": "79.66% and 55%"},
      {"measurement": "Population Normal (%)", "setting": "Fibroblast; [2]", "value": 100, "unit": "%"},
      {"measurement": "Population Pyknosed Nuclei (%)", "setting": "Fibroblast; [2]", "value": "41.55% and 30.15%"},
      {"measurement": "Population Tubulin-Different-Phenotype (%)", "setting": "Fibroblast; [2]", "value": "71.67% and 99.17%"},
      {"measurement": "Total Cell Count", "setting": "Fibroblast; [2]", "value": "142 and 199"},
      {"measurement": "Population Apoptotic (%)", "setting": "Fibroblast; [3]", "value": "12.82% and 22.22%"},
      {"measurement": "Population Fragmented Nuclei (%)", "setting": "Fibroblast; [3]", "value": "15.38% and 8.89%"},
      {"measurement": "Population Healthy Nuclei (%)", "setting": "Fibroblast; [3]", "value": "63.19% and 75.11%"},
      {"measurement": "Population Hoechst High Intensity Objects (%)", "setting": "Fibroblast; [3]", "value": 0, "unit": "%"},
      {"measurement": "Population Membrane Permeable-Phenotype (%)", "setting": "Fibroblast; [3]", "value": "5.22% and 7.69%"},
      {"measurement": "Population Mitochondria Different-Phenotype (%)", "setting": "Fibroblast; [3]", "value": "13.04% and 14.79%"},
      {"measurement": "Population Mitotic Cells (%)", "setting": "Fibroblast; [3]", "value": "87.18% and 77.78%"},
      {"measurement": "Population Normal (%)", "setting": "Fibroblast; [3]", "value": 100, "unit": "%"},
      {"measurement": "Population Pyknosed Nuclei (%)", "setting": "Fibroblast; [3]", "value": "21.43% and 16%"},
      {"measurement": "Population Tubulin-Different-Phenotype (%)", "setting": "Fibroblast; [3]", "value": "32.17% and 39.05%"},
      {"measurement": "Total Cell Count", "setting": "Fibroblast; [3]", "value": "182 and 225"},
      {"measurement": "Population Apoptotic (%)", "setting": "Fibroblast; [4]", "value": "30.56% and 30.23%"},
      {"measurement": "Population Fragmented Nuclei (%)", "setting": "Fibroblast; [4]", "value": "18.75% and 10.08%"},
      {"measurement": "Population Healthy Nuclei (%)", "setting": "Fibroblast; [4]", "value": "56.25% and 71.85%"},
      {"measurement": "Population Hoechst High Intensity Objects (%)", "setting": "Fibroblast; [4]", "value": 0, "unit": "%"},
      {"measurement": "Population Membrane Permeable-Phenotype (%)", "setting": "Fibroblast; [4]", "value": "9.88% and 12.87%"},
      {"measurement": "Population Mitochondria Different-Phenotype (%)", "setting": "Fibroblast; [4]", "value": "43.21% and 52.05%"},
      {"measurement": "Population Mitotic Cells (%)", "setting": "Fibroblast; [4]", "value": "69.44% and 69.77%"},
      {"measurement": "Population Normal (%)", "setting": "Fibroblast; [4]", "value": 100, "unit": "%"},
      {"measurement": "Population Pyknosed Nuclei (%)", "setting": "Fibroblast; [4]", "value": "25% and 18.07%"},
      {"measurement": "Population Tubulin-Different-Phenotype (%)", "setting": "Fibroblast; [4]", "value": "86.42% and 97.08%"},
      {"measurement": "Total Cell Count", "setting": "Fibroblast; [4]", "value": "144 and 238"},
      {"measurement": "Population Apoptotic (%)", "setting": "Fibroblast; [5]", "value": "21.43% and 21.21%"},
      {"measurement": "Population Fragmented Nuclei (%)", "setting": "Fibroblast; [5]", "value": "11.27% and 8.23%"},
      {"measurement": "Population Healthy Nuclei (%)", "setting": "Fibroblast; [5]", "value": "81.86% and 77.49%"},
      {"measurement": "Population Hoechst High Intensity Objects (%)", "setting": "Fibroblast; [5]", "value": 0, "unit": "%"},
      {"measurement": "Population Membrane Permeable-Phenotype (%)", "setting": "Fibroblast; [5]", "value": "1.2% and 3.91%"},
      {"measurement": "Population Mitochondria Different-Phenotype (%)", "setting": "Fibroblast; [5]", "value": "16.17% and 5.59%"},
      {"measurement": "Population Mitotic Cells (%)", "setting": "Fibroblast; [5]", "value": "78.57% and 78.79%"},
      {"measurement": "Population Normal (%)", "setting": "Fibroblast; [5]", "value": 100, "unit": "%"},
      {"measurement": "Population Pyknosed Nuclei (%)", "setting": "Fibroblast; [5]", "value": "6.86% and 14.29%"},
      {"measurement": "Population Tubulin-Different-Phenotype (%)", "setting": "Fibroblast; [5]", "value": "25.75% and 37.99%"},
      {"measurement": "Total Cell Count", "setting": "Fibroblast; [5]", "value": "204 and 231"},
      {"measurement": "Population Fragmented Nuclei (%)", "setting": "Fibroblast; [6]", "value": "15.87% and 12.5%"},
      {"measurement": "Population Healthy Nuclei (%)", "setting": "Fibroblast; [6]", "value": "73.02% and 80.83%"},
      {"measurement": "Population Hoechst High Intensity Objects (%)", "setting": "Fibroblast; [6]", "value": 0, "unit": "%"},
      {"measurement": "Population Membrane Permeable-Phenotype (%)", "setting": "Fibroblast; [6]", "value": "13.04% and 19.07%"},
      {"measurement": "Population Mitochondria Different-Phenotype (%)", "setting": "Fibroblast; [6]", "value": "35.51% and 19.59%"},
      {"measurement": "Population Mitotic Cells (%)", "setting": "Fibroblast; [6]", "value": "61.9% and 87.5%"},
      {"measurement": "Population Normal (%)", "setting": "Fibroblast; [6]", "value": 100, "unit": "%"},
      {"measurement": "Population Pyknosed Nuclei (%)", "setting": "Fibroblast; [6]", "value": "11.11% and 6.67%"},
      {"measurement": "Population Tubulin-Different-Phenotype (%)", "setting": "Fibroblast; [6]", "value": "84.06% and 98.45%"},
      {"measurement": "Total Cell Count", "setting": "Fibroblast; [6]", "value": "189 and 240"},
      {"measurement": "Population Apoptotic (%)", "setting": "U2OS; [1]", "value": "46.67% and 30.43%"},
      {"measurement": "Population Fragmented Nuclei (%)", "setting": "U2OS; [1]", "value": "1.68% and 1.25%"},
      {"measurement": "Population Healthy Nuclei (%)", "setting": "U2OS; [1]", "value": "91.11% and 84.38%"},
      {"measurement": "Population Hoechst High Intensity Objects (%)", "setting": "U2OS; [1]", "value": "0% and 0.62%"},
      {"measurement": "Population Membrane Permeable-Phenotype (%)", "setting": "U2OS; [1]", "value": "0.26% and 4.44%"},
      {"measurement": "Population Mitochondria Different-Phenotype (%)", "setting": "U2OS; [1]", "value": "0.26% and 9.63%"},
      {"measurement": "Population Mitotic Cells (%)", "setting": "U2OS; [1]", "value": "53.33% and 69.57%"},
      {"measurement": "Population Normal (%)", "setting": "U2OS; [1]", "value": "100% and 99.38%"},
      {"measurement": "Population Pyknosed Nuclei (%)", "setting": "U2OS; [1]", "value": "7.21% and 14.37%"},
      {"measurement": "Population Tubulin-Different-Phenotype (%)", "setting": "U2OS; [1]", "value": "1.58% and 2.22%"},
      {"measurement": "Total Cell Count", "setting": "U2OS; [1]", "value": "416 and 161"},
      {"measurement": "Population Apoptotic (%)", "setting": "U2OS; [2]", "value": "42.24% and 24.39%"},
      {"measurement": "Population Fragmented Nuclei (%)", "setting": "U2OS; [2]", "value": "2.2% and 3.42%"},
      {"measurement": "Population Healthy Nuclei (%)", "setting": "U2OS; [2]", "value": "69.51% and 68.49%"},
      {"measurement": "Population Hoechst High Intensity Objects (%)", "setting": "U2OS; [2]", "value": "0.24% and 0%"},
      {"measurement": "Population Membrane Permeable-Phenotype (%)", "setting": "U2OS; [2]", "value": "53.68% and 77%"},
      {"measurement": "Population Mitochondria Different-Phenotype (%)", "setting": "U2OS; [2]", "value": "42.11% and 86%"},
      {"measurement": "Population Mitotic Cells (%)", "setting": "U2OS; [2]", "value": "57.76% and 75.61%"},
      {"measurement": "Population Normal (%)", "setting": "U2OS; [2]", "value": "99.76% and 100%"},
      {"measurement": "Population Pyknosed Nuclei (%)", "setting": "U2OS; [2]", "value": "28.29% and 28.08%"},
      {"measurement": "Population Tubulin-Different-Phenotype (%)", "setting": "U2OS; [2]", "value": "96.84% and 85%"},
      {"measurement": "Total Cell Count", "setting": "U2OS; [2]", "value": "411 and 146"},
      {"measurement": "Population Apoptotic (%)", "setting": "U2OS; [3]", "value": "40.38% and 40%"},
      {"measurement": "Population Fragmented Nuclei (%)", "setting": "U2OS; [3]", "value": "0.93% and 1.52%"},
      {"measurement": "Population Healthy Nuclei (%)", "setting": "U2OS; [3]", "value": "89.44% and 80.81%"},
      {"measurement": "Population Hoechst High Intensity Objects (%)", "setting": "U2OS; [3]", "value": "0.18% and 0%"},
      {"measurement": "Population Membrane Permeable-Phenotype (%)", "setting": "U2OS; [3]", "value": "0.62% and 1.88%"}
    ]}
  ]
}
